ChEMBL document CHEMBL5661979, “Pharmacological inhibition of BMK1 suppresses tumor growth through promyelocytic leukemia protein” (Cancer Cell, 2010)

Columns and labels:
[1] = biological target: Serine/threonine-protein kinase DCLK1 (Homo sapiens) (UniProt O15075); experiment: Inhibition of DCAMKL1 (unknown origin) assessed as remaining activity at 10 uM by ATP-competition binding assay relative to control
[2] = biological target: Serine/threonine-protein kinase A-Raf (Homo sapiens, UniProt P10398); experiment: Inhibition of ARAF in human HeLa cells lysate pre incubated for 15 mins followed by ATP acyl phosphate probe addition and measured after 10 mins by LC-MS/MS analysis; format: subcellular
In short: (§1)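 KiNativ-type profiling in HeLa lysate (5 mg/mL total protein). Lysate preincubated 15 min with inhibitor at 50, 10, 2, 0.8 or 0 μM, then ATP or ADP acylphosphate probe added (5 μM final) for 10 min. Reaction stopped with urea and analysed by targeted MS, using up to four fragment ions per kinase peptide-probe conjugate. % inhibition calculated against untreated lysate. Duplicate reactions.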

[3] = biological target: Serine/threonine-protein kinase ATR (Homo sapiens, UniProt Q13535); experiment: Inhibition of ATR in human HeLa cells lysate pre incubated for 15 mins followed by ATP acyl phosphate probe addition and measured after 10 mins by LC-MS/MS analysis; format: subcellular; in short: as §1
[4] = Inhibition of CDK5/PRKX/PRKY in human HeLa cells lysate pre incubated for 15 mins followed by ATP acyl phosphate probe addition and measured after 10 mins by LC-MS/MS analysis; format: subcellular
In short: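 KiNativ profiling in HeLa lysate (5 mg/mL total protein). Lysate incubated 15 min with inhibitor at 50, 10, 2, 0.8 or 0 μM. ATP or ADP acylphosphate probe then added (5 μM final) and reacted 10 min. Reaction stopped with urea and analysed by targeted MS, using up to four fragment ions per kinase peptide-probe conjugate. % inhibition taken against untreated lysate. Run in duplicate.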

[5] = biological target: Dual specificity mitogen-activated protein kinase kinase 3 (Homo sapiens, UniProt P46734); experiment: Inhibition of MAP2K3 in human HeLa cells lysate pre incubated for 15 mins followed by ATP acyl phosphate probe addition and measured after 10 mins by LC-MS/MS analysis; format: subcellular
[6] = biological target: Serine/threonine-protein kinase 4 (Homo sapiens, UniProt Q13043); experiment: Inhibition of MST1 in human HeLa cells lysate pre incubated for 15 mins followed by ADP acyl phosphate probe addition and measured after 10 mins by LC-MS/MS analysis; format: subcellular
[7] = biological target: Protein kinase C iota type (Homo sapiens, UniProt P41743); experiment: Inhibition of PKCiota in human HeLa cells lysate pre incubated for 15 mins followed by ADP acyl phosphate probe addition and measured after 10 mins by LC-MS/MS analysis; format: subcellular
RPS6KA1/RPS6KA2/RPS6KA3 = RPS6KA1/RPS6KA2/RPS6KA3 (Homo sapiens, UniProt P51812+Q15349+Q15418); experiment: Inhibition of RSK1/RSK2/RSK3 domain 1 in human HeLa cells lysate pre incubated for 15 mins followed by ADP acyl phosphate probe addition and measured after 10 mins by LC-MS/MS analysis; format: subcellular
[8] = biological target: Mitogen-activated protein kinase 3 (Homo sapiens, UniProt P27361); experiment: Inhibition of ERK1 in human HeLa cells lysate at 10 uM pre incubated for 15 mins followed by ADP acyl phosphate probe addition and measured after 10 mins by LC-MS/MS analysis relative to control; format: subcellular; conditions: time 25.0 min
[9] = biological target: T1, Serine/threonine-protein kinase Nek9 (Homo sapiens) (UniProt Q8TD19); experiment: Inhibition of NEK9 in human HeLa cells lysate at 2 uM pre incubated for 15 mins followed by ADP acyl phosphate probe addition and measured after 10 mins by LC-MS/MS analysis relative to control; format: subcellular; conditions: time 25.0 min
T1 sequence (whole entry): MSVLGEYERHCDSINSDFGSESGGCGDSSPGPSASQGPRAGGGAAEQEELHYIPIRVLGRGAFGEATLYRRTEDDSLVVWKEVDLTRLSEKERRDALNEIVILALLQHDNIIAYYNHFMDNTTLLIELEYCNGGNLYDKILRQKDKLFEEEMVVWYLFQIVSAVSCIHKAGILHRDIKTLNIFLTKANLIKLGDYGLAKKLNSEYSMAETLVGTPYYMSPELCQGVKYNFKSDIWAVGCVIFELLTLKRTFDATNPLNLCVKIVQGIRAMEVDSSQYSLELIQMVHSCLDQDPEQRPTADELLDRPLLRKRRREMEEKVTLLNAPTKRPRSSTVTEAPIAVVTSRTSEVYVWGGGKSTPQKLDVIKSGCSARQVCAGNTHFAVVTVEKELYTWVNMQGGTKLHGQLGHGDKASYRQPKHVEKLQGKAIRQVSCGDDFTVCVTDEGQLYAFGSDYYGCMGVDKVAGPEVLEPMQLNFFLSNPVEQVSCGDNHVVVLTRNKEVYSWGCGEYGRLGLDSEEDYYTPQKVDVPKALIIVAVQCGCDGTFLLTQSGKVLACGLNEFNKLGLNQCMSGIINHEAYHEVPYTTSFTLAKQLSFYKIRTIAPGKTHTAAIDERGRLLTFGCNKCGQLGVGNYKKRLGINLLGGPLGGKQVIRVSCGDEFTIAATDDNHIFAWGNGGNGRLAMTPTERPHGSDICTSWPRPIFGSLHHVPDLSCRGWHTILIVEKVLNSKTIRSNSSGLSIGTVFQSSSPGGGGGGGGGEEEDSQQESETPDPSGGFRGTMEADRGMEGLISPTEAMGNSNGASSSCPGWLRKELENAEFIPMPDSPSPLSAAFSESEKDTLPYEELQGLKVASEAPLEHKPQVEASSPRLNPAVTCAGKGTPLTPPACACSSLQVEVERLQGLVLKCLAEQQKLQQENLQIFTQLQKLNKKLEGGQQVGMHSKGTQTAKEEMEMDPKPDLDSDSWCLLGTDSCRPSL

[10] = biological target: Ephrin type-B receptor 4 (Homo sapiens) (UniProt P54760); experiment: Inhibition of EphB4 in human HeLa cells lysate at 2 uM pre incubated for 15 mins followed by ATP acyl phosphate probe addition and measured after 10 mins by LC-MS/MS analysis relative to control; format: subcellular; conditions: time 25.0 min
Chain of Ephrin type-B receptor 4 (Homo sapiens) (P54760 whole entry): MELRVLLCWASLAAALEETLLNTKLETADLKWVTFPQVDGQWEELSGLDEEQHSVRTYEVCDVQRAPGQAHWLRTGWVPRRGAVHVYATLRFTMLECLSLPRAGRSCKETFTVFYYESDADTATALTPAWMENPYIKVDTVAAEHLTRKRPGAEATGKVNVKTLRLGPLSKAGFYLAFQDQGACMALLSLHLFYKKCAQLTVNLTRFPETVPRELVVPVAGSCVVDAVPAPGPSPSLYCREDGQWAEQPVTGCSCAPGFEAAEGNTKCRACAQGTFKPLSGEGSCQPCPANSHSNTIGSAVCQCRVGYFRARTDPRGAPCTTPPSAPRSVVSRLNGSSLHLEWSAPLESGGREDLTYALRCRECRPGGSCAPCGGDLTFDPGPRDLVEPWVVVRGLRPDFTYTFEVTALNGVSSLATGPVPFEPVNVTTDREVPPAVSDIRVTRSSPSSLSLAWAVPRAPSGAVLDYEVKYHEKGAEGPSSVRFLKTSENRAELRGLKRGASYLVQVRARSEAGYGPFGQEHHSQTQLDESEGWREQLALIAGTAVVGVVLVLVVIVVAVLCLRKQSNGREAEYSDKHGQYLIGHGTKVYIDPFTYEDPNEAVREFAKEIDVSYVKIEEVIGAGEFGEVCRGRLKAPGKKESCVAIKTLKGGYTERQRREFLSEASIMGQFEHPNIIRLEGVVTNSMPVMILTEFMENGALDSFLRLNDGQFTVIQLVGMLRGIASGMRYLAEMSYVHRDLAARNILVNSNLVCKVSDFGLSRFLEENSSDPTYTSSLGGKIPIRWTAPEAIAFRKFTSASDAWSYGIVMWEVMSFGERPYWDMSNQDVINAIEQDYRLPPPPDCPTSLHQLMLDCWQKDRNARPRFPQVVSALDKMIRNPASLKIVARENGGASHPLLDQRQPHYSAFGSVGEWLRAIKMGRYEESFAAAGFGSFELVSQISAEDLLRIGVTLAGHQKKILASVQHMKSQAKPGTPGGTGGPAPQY

Chain of Mitogen-activated protein kinase 3 (P27361 whole entry): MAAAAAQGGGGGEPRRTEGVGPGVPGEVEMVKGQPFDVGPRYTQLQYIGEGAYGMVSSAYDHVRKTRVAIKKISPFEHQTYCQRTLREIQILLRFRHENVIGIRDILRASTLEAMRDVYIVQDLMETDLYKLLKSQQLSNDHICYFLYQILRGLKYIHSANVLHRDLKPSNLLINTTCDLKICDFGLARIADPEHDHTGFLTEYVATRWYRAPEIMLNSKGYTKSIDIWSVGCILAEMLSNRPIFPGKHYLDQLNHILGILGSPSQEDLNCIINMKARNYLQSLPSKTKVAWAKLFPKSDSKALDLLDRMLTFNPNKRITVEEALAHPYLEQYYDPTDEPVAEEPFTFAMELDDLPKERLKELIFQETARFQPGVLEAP
Chain of Protein kinase C iota type (P41743 whole entry, the tested form may be a part): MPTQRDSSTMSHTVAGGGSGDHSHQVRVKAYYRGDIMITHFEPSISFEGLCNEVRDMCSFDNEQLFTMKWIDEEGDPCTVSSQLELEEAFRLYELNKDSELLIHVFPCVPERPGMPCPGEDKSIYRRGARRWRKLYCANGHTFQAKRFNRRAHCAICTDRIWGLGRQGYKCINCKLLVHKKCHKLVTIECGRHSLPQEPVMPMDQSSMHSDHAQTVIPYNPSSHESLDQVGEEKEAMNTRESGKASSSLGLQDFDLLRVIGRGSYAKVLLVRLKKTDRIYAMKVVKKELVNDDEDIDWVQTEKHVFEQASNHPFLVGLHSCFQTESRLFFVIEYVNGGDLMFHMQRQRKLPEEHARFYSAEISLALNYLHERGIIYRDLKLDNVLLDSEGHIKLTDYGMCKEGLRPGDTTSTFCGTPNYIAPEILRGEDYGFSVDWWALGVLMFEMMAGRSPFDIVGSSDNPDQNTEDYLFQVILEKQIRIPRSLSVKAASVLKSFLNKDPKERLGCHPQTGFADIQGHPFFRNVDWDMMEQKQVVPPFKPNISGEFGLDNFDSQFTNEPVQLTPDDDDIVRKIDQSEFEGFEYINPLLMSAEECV
Chain of Dual specificity mitogen-activated protein kinase kinase 3 (P46734 whole entry): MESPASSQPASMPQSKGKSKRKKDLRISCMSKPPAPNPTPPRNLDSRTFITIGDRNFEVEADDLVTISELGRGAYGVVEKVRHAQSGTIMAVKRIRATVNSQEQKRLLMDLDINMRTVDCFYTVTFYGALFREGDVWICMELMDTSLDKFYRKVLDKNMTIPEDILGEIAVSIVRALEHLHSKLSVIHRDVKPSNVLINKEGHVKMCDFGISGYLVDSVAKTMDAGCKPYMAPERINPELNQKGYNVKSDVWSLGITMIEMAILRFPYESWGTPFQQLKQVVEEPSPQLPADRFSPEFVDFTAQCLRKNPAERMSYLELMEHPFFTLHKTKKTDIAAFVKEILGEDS
Chain of Serine/threonine-protein kinase A-Raf (P10398 whole entry, the tested form may be a part): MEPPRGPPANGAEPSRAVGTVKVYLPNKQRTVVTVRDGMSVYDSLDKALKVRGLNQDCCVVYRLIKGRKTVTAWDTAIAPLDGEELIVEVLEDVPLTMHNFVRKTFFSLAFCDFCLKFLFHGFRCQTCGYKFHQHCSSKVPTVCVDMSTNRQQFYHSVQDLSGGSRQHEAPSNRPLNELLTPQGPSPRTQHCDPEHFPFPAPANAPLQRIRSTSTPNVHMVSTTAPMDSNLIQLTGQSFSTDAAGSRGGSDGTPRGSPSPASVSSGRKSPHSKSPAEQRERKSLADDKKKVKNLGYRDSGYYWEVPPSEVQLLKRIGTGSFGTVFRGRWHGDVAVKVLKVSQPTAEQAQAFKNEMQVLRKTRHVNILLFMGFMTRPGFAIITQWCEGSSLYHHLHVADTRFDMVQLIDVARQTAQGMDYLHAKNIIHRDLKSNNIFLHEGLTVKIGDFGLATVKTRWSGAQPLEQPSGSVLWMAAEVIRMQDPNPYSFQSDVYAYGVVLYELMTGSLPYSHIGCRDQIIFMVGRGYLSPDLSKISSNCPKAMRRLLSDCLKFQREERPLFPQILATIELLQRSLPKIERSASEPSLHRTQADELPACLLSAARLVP
Chain of Serine/threonine-protein kinase 4 (Q13043 whole entry): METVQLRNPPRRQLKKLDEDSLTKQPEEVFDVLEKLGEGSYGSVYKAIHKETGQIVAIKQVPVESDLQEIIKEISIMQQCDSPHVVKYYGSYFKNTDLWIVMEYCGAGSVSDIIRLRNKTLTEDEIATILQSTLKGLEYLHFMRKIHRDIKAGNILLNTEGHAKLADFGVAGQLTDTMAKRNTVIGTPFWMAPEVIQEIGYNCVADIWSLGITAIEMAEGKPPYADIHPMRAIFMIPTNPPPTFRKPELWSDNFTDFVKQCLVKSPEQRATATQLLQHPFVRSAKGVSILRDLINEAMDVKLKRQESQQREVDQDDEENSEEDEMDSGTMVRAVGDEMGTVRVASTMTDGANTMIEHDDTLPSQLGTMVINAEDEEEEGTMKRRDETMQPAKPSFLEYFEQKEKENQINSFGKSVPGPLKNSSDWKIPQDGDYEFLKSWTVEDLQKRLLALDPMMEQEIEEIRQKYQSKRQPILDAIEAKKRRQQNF
Chain of Serine/threonine-protein kinase DCLK1 (Homo sapiens) (O15075 whole entry): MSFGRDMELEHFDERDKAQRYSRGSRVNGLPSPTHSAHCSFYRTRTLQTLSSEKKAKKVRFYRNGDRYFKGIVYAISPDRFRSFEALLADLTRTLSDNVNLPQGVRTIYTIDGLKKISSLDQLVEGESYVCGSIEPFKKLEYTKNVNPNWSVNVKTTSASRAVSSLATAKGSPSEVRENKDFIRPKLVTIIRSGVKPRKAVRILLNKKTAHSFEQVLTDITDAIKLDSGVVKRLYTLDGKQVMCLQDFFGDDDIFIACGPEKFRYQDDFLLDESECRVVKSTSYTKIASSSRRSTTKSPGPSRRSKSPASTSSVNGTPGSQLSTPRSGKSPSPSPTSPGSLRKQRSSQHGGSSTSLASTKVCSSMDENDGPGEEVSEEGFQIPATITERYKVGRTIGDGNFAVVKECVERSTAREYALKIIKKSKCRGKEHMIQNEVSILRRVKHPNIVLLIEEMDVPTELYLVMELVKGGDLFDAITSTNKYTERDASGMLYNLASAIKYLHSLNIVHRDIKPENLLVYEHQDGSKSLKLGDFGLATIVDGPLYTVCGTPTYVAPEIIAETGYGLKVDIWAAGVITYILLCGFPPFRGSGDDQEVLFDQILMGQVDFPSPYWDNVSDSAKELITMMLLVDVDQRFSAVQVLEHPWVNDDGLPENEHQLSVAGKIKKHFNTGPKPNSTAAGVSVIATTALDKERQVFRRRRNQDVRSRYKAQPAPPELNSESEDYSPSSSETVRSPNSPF

CCOc1cc(N2CCC(O)CC2)ccc1Nc1ncc2c(n1)N(C)c1ccccc1C(=O)N2C
Activity [1]: 0.9%
IC50 [2]: > 50 µM
IC50 [3]: > 50 µM
IC50 [4]: > 50 µM
IC50 [5]: > 50 µM
IC50 [6]: > 50 µM
IC50 [7]: > 50 µM
IC50 (RPS6KA1/RPS6KA2/RPS6KA3): > 50 µM
inhibition [8]: -3.9%
inhibition [9]: 0.3%
inhibition [10]: -5.4%
